In ChEMBL document CHEMBL5107950, “Structure-based design of haloperidol analogues as inhibitors of acetyltransferase Eis from Mycobacterium tuberculosis to overcome kanamycin resistance” (RSC Med Chem, 2021):
≈ marks a conversion by molar mass, not a printed value. Calls of active or inactive are those of the source. The calls are words filed in the database; no cut-off is given here.

How the values were obtained:
[1] = test system: Mycobacterium tuberculosis; assay: Antibacterial activity against Mycobacterium tuberculosis mc2 6230 with Eis C-14T mutation assessed as inhibition of bacterial growth incubated upto 3 weeks hrs by resazurin dye based double-dilution method; assay type: functional
Method in brief: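 Double-dilution broth MIC. Media: M. smegmatis, Mueller-Hinton; M. abscessus, 7H9 + 0.05% Tween80 + 0.4% glycerol; mc²6230, 7H9 + 0.05% tyloxapol, 0.5% glycerol, 10% OADC, 0.2% casamino acids, 24 µg/mL pantothenate; other mycobacteria, 7H9 + 0.05% Tween80, 0.4% glycerol, 10% ADC. Inoculum from agar set to 0.5 McFarland, then diluted 1:100.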

[2] = test system: Mycobacterium tuberculosis; assay: Potentiation of kanamycin-induced antibacterial activity against Mycobacterium tuberculosis mc2 6230-K204 with Eis C-14T mutation assessed as kanamycin MIC incubated for 1 week by resazurin staining based microdilution method; assay type: functional; conditions: time 1 weeks
Method in brief: (§1)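 Microdilution in 7H9 + 10% OADC, 0.5% glycerol, 0.05% tyloxapol, 0.2% casamino acids, 24 µg/mL pantothenate. […] Culture at 0.5 McFarland diluted 1:100 and added. Incubated one week at 37 °C, then 5 µL of 2.5 mg/mL resazurin added, read after two days. Duplicate.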

[3] = test system: Mycobacterium tuberculosis; assay: Potentiation of kanamycin-induced antibacterial activity against Mycobacterium tuberculosis H37Rv mc2 6230 with Eis C-14T mutation assessed as kanamycin MIC incubated for 1 week by resazurin staining based microdilution method; assay type: functional; conditions: time 1 weeks; method in brief: as §1
[4] = test system: Mycobacterium tuberculosis; assay: Antibacterial activity against Mycobacterium tuberculosis mc2 6230-K204 with Eis C-14T mutation inhibition of bacterial growth at 100 uM incubated for 1 week by resazurin staining based microdilution method; assay type: functional, organism-based; conditions: time 1.0 weeks
[5] = test system: Mycobacterium tuberculosis; assay: Antibacterial activity against Mycobacterium tuberculosis H37Rv mc2 6230 with Eis C-14T mutation assessed as inhibition of bacterial growth at 100 uM incubated for 1 week by resazurin staining based microdilution method; assay type: functional, organism-based; conditions: time 1.0 weeks

SMILES: CC(C)(C)c1ccc(C(=O)CCCN2CCC(O)(c3ccc(Br)cc3)CC2)cc1
- MIC [1]: 4 µM (≈ 1.83 µg/mL)

SMILES: CCc1ccc(C(=O)CCCN2CCC(O)(c3ccc(Cl)cc3)CC2)cc1
- MIC [1]: 15.6 µM (≈ 6.02 µg/mL)

SMILES: O=C(CCCN1CCCCC1)c1ccc(F)cc1 [PRIMAPERONE]
- MIC [2]: >10 µg/mL
- MIC [3]: <=1.25 ug ml-1

SMILES: CC(C)c1ccc(C(=O)CCCN2CCC(O)(c3ccc(Cl)cc3)CC2)cc1
- MIC [1]: 7.8 µM (≈ 3.12 µg/mL)

SMILES: O=C(CCCN1CC=C(c2ccc(Cl)cc2)CC1)c1ccc(F)cc1
- inhibition [4]: Active
- MIC [1]: 32 µM (≈ 11.5 µg/mL)
- inhibition [5]: Active

SMILES: CC(C)(C)c1ccc(C(=O)CCCN2CCC(O)(c3ccc(Cl)cc3)CC2)cc1
- MIC [1]: 2 µM (≈ 0.828 µg/mL)

SMILES: O=C(CCCN1CCC(O)(c2ccccc2)CC1)c1ccc(F)cc1
- MIC [1]: >64 µM
- MIC [2]: >10 µg/mL
- MIC [3]: <=1.25 ug ml-1

SMILES: N=C(N)NCCCC(=O)c1ccc(F)cc1
- MIC [1]: >64 µM
- MIC [2]: >10 µg/mL
- MIC [3]: <=1.25 ug ml-1

SMILES: O=C(CCCN1CCC(O)CC1)c1ccc(F)cc1
- MIC [2]: >10 µg/mL
- MIC [3]: <=1.25 ug ml-1

SMILES: Cc1ccc(C(=O)CCCN2CCC(O)(c3ccc(Cl)cc3)CC2)cc1
- MIC [1]: 31.3 µM (≈ 11.6 µg/mL)

SMILES: O=C(CCCN1CCC(c2ccc(Cl)cc2)CC1)c1ccc(F)cc1
- inhibition [4]: Active
- MIC [1]: 64 µM (≈ 23 µg/mL)
- inhibition [5]: Active
